{
  "source": "ChEMBL document CHEMBL2203081",
  "about": "(Bioorg Med Chem Lett, 2012)",
  "key": {"Plasma": {"system": "Plasma", "assay": "AUClast in Swiss albino mouse plasma at 10 mg/kg, po", "format": "ADME, organism-based", "parameters": "dose 10 mg/kg, route oral, time 0 - last", "conditions": "in vivo", "procedure,_shortened": "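Male Swiss Albino mice, single dose given intravenously (1 mg/kg) or orally (10 mg/kg). Drug measured in plasma and brain, with AUClast taken for each. The brain/plasma ratio is based on AUClast, and oral bioavailability is derived from the IV and PO plasma data.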"}, "Mus musculus [1]": {"system": "Mus musculus", "assay": "Inhibition of LRRK2 in mouse assessed as inhibition of Ser935 autophosphorylation in kidney at 100 mg/kg, ip by immunoblot method", "format": "functional, organism-based", "parameters": "dose 100 mg/kg"}, "[2]": {"target": "MAP kinase-interacting serine/threonine-protein kinase 2 (Homo sapiens) (UniProt Q9HBH9)", "assay": "Inhibition of MKNK2 assessed as residual activity at 10 uM relative to control"}, "Mus musculus [3]": {"system": "Mus musculus", "assay": "Oral bioavailability in Swiss albino mouse at 10 mg/kg", "format": "ADME, organism-based", "conditions": "in vivo"}, "[4]": {"target": "Microtubule-associated serine/threonine-protein kinase 1 (Homo sapiens) (UniProt Q9Y2H9)", "assay": "Inhibition of MAST1 assessed as residual activity at 10 uM relative to control"}, "[5]": {"target": "Atypical kinase COQ8B, mitochondrial (Homo sapiens) (UniProt Q96D53)", "assay": "Inhibition of ADCK4 assessed as residual activity at 10 uM relative to control"}, "[6]": {"target": "MAP kinase-activated protein kinase 5 (Homo sapiens) (UniProt Q8IW41)", "sequence (Q8IW41 whole entry)": "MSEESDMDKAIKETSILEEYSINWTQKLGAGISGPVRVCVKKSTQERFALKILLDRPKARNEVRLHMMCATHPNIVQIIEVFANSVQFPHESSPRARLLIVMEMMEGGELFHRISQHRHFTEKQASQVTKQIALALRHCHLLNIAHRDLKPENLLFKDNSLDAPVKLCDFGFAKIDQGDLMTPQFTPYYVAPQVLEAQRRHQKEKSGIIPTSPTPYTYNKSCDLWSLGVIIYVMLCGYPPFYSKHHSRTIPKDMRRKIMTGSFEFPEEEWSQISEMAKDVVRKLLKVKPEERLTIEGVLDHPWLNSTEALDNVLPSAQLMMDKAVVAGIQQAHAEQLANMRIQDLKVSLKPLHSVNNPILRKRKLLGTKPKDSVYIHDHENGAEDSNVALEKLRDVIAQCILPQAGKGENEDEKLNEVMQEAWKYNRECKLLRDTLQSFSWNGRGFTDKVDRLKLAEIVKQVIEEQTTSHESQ", "assay": "Inhibition of PRAK assessed as residual activity at 10 uM"}, "[7]": {"target": "Myosin light chain kinase, smooth muscle (Homo sapiens) (UniProt Q15746)", "assay": "Inhibition of SmMLCK assessed as residual activity at 1 uM"}, "[8]": {"target": "Misshapen-like kinase 1 (Homo sapiens) (UniProt Q8N4C8)", "assay": "Inhibition of MINK1 assessed as residual activity at 10 uM"}, "[9]": {"target": "Mitogen-activated protein kinase 1 (Homo sapiens) (UniProt P28482)", "assay": "Inhibition of ERK2 assessed as residual activity at 10 uM", "procedure,_shortened": "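Radioactivity-based enzymatic activity assay of the named kinase, run as part of a 131-kinase specificity panel at the National Centre for Protein Kinase Profiling (Dundee). Residual activity was read at the stated single inhibitor concentration.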"}, "[10]": {"target": "Protein kinase C iota type (Homo sapiens) (UniProt P41743)", "assay": "Inhibition of PRKCI assessed as residual activity at 10 uM relative to control"}, "[11]": {"target": "Angiopoietin-1 receptor (Homo sapiens) (UniProt Q02763)", "assay": "Inhibition of TIE2 assessed as residual activity at 10 uM"}, "[12]": {"target": "TRAF2 and NCK-interacting protein kinase (Homo sapiens) (UniProt Q9UKE5)", "sequence (Q9UKE5 whole entry, looked up)": "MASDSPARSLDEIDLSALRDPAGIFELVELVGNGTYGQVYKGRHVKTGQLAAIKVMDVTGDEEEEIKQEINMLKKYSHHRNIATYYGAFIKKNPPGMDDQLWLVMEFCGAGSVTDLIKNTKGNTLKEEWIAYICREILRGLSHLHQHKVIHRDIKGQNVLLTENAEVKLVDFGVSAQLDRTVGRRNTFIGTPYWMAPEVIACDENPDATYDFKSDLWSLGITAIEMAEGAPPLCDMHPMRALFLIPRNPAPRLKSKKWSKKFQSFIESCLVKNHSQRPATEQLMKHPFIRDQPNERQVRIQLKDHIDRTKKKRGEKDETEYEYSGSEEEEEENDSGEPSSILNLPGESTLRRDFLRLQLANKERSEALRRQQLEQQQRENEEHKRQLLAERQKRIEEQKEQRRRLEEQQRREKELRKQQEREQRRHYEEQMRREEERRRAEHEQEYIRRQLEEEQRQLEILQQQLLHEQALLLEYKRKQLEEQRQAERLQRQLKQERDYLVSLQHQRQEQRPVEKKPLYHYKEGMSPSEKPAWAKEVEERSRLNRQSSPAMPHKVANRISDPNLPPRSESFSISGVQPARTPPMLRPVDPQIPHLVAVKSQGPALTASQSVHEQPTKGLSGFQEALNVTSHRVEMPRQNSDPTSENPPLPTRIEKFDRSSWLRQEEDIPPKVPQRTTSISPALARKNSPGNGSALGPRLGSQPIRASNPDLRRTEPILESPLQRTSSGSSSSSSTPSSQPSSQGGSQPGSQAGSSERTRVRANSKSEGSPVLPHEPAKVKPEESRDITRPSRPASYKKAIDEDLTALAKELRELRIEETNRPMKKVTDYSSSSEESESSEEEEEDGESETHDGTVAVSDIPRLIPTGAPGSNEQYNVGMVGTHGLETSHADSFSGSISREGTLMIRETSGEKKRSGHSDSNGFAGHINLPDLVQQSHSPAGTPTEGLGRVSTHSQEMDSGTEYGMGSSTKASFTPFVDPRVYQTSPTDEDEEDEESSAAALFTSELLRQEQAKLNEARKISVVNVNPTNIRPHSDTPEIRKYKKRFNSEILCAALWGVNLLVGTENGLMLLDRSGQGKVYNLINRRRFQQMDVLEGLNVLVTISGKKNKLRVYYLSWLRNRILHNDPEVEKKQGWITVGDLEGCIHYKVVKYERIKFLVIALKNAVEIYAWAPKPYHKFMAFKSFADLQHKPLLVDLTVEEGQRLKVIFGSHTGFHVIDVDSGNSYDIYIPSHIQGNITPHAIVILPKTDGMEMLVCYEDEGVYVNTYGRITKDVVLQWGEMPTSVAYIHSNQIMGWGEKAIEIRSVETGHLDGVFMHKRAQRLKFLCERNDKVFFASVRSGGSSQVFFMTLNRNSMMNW", "assay": "Inhibition of TNIK assessed as residual activity at 10 uM relative to control"}, "[13]": {"target": "Aurora kinase C (Homo sapiens) (UniProt Q9UQB9)", "sequence (Q9UQB9 whole entry)": "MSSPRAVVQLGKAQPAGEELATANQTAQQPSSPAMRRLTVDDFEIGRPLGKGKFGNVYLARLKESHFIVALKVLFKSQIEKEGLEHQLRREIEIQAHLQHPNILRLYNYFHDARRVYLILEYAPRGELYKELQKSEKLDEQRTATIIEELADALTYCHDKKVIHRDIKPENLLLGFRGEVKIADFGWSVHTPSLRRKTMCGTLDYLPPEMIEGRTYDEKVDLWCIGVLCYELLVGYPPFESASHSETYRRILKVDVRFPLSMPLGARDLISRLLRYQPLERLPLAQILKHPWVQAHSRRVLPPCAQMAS", "assay": "Inhibition of AURKC assessed as residual activity at 10 uM relative to control"}, "[14]": {"target": "Mitogen-activated protein kinase kinase kinase 10 (Homo sapiens) (UniProt Q02779)", "sequence (Q02779 whole entry, looked up)": "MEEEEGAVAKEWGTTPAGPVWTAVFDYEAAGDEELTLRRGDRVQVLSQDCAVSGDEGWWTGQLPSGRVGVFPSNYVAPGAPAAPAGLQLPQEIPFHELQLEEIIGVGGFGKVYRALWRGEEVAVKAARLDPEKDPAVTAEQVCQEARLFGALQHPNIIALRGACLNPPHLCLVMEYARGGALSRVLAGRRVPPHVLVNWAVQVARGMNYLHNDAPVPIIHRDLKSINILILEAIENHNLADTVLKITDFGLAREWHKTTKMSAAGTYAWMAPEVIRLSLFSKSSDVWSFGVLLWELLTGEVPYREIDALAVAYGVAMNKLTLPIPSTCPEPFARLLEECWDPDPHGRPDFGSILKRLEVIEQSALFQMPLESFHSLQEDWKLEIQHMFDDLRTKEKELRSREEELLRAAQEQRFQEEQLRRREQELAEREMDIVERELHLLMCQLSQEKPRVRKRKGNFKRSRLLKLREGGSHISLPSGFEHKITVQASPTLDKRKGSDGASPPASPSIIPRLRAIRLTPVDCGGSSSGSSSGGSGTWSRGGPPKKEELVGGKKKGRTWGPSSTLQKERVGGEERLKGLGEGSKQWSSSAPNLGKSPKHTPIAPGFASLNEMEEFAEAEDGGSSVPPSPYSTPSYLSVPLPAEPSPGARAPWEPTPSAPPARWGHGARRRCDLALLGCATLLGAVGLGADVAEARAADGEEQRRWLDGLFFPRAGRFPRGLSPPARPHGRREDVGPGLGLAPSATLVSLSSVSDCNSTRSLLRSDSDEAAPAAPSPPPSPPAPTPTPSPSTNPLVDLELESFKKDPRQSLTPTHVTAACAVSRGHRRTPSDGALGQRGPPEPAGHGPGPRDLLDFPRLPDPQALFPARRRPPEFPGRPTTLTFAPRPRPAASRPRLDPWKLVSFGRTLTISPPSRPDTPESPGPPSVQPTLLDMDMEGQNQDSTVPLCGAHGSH", "assay": "Inhibition of MLK2 assessed as residual activity at 10 uM relative to control"}, "[15]": {"target": "T1, Serine/threonine-protein kinase D1 (Homo sapiens) (UniProt Q15139)", "T1 sequence (whole entry)": "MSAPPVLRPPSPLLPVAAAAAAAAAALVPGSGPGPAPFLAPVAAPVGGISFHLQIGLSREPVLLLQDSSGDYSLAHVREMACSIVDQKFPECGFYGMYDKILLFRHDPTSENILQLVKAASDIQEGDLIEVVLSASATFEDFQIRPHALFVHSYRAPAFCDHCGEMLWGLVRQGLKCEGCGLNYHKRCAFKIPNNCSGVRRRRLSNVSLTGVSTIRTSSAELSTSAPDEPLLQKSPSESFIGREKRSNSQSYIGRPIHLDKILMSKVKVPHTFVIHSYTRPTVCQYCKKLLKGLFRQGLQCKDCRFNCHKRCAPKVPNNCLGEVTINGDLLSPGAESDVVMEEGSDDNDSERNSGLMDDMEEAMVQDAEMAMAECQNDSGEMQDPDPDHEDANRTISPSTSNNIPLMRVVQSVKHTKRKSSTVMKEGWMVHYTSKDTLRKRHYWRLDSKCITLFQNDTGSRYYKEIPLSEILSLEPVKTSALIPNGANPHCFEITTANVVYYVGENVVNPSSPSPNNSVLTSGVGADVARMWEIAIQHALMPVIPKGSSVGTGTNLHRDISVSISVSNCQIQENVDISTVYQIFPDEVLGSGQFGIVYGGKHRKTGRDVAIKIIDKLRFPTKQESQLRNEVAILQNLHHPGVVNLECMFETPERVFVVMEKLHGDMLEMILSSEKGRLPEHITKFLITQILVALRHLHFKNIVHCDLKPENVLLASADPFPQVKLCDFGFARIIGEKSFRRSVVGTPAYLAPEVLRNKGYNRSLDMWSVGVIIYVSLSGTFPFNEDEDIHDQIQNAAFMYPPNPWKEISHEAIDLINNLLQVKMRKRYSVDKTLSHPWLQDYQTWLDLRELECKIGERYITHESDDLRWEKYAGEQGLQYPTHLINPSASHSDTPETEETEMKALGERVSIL", "assay": "Inhibition of PKD1 assessed as residual activity at 1 uM"}, "[16]": {"system": "Receptor-type tyrosine-protein kinase FLT3 (Homo sapiens), P36888 [N841I]", "assay": "Inhibition of FLT3 N841I mutant assessed as residual activity at 10 uM relative to control"}, "[17]": {"target": "RAC-gamma serine/threonine-protein kinase (Homo sapiens) (UniProt Q9Y243)", "sequence (Q9Y243 whole entry)": "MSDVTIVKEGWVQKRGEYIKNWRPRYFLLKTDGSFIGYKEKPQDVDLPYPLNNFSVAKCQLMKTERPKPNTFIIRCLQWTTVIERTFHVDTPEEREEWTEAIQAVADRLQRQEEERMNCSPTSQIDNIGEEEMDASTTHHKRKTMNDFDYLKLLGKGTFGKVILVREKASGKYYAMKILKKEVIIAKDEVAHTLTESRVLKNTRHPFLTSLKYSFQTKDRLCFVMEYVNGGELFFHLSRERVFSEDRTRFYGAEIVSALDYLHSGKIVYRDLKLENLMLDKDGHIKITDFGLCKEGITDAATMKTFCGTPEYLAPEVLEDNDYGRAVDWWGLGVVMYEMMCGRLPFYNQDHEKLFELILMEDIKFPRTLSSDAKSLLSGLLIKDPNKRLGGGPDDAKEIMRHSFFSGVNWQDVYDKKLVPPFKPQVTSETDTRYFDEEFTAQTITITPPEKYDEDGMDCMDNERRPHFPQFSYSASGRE", "assay": "Inhibition of AKT3 assessed as residual activity at 10 uM relative to control"}, "[18]": {"target": "Serine/threonine-protein kinase pim-1 (Homo sapiens) (UniProt P11309)", "assay": "Inhibition of PIM1 assessed as residual activity at 1 uM"}, "[19]": {"target": "Calcium/calmodulin-dependent protein kinase type II subunit delta (Homo sapiens) (UniProt Q13557)", "assay": "Inhibition of CAMK2D assessed as residual activity at 10 uM relative to control"}, "[20]": {"target": "Calcium/calmodulin-dependent protein kinase kinase 2 (Homo sapiens) (UniProt Q96RR4)", "sequence (Q96RR4 2-588 limits assumed)": "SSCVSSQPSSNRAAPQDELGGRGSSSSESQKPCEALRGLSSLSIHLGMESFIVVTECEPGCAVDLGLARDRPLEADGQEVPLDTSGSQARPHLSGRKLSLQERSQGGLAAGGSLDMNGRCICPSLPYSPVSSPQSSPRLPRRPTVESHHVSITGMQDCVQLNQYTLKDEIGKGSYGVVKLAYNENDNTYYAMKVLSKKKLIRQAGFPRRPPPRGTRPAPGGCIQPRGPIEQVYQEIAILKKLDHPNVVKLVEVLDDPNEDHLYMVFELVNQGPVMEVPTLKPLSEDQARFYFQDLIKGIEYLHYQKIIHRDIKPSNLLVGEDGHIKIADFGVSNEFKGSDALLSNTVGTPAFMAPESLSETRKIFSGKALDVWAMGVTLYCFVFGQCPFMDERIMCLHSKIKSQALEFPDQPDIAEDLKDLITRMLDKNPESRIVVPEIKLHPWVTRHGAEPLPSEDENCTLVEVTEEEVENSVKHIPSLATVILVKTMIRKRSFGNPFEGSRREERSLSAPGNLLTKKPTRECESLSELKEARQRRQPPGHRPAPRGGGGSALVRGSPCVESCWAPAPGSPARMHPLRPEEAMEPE", "assay": "Inhibition of CAMKKb assessed as residual activity at 1 uM"}, "[21]": {"target": "Tyrosine-protein kinase SYK (Homo sapiens) (UniProt P43405)", "assay": "Inhibition of SYK assessed as residual activity at 1 uM"}, "[22]": {"target": "Casein kinase I isoform delta (Homo sapiens) (UniProt P48730)", "sequence (P48730 whole entry, looked up, canonical isoform)": "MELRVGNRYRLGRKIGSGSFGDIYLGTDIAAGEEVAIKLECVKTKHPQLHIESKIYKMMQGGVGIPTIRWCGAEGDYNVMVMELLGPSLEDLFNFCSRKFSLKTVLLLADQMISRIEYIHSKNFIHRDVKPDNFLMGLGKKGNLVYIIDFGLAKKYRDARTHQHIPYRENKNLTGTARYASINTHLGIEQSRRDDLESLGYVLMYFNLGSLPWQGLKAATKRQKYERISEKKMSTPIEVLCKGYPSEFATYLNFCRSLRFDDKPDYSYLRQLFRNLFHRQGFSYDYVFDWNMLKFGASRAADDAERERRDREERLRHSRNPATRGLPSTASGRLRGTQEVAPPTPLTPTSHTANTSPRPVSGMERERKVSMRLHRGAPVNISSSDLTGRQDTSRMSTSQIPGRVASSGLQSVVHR", "assay": "Inhibition of CK1d assessed as residual activity at 1 uM", "procedure,_shortened": "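Radioactivity-based enzymatic assay against a panel of 131 kinases (Dundee profiling). Activity remaining was measured with compound present at the stated concentration.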"}, "[23]": {"target": "Receptor-type tyrosine-protein kinase FLT3 (Homo sapiens) (UniProt P36888)", "assay": "Inhibition of FLT3 assessed as residual activity at 10 uM relative to control"}, "[24]": {"target": "Cyclin-dependent kinase 5 (Homo sapiens) (UniProt Q00535)", "sequence (Q00535 whole entry, looked up)": "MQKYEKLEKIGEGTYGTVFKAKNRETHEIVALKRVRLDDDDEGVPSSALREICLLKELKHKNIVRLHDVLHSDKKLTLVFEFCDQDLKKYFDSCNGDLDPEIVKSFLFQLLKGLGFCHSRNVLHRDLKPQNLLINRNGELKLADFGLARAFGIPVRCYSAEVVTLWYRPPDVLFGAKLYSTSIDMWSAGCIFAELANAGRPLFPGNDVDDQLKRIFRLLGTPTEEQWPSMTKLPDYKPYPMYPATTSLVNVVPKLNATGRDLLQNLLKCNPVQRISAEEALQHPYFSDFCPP", "assay": "Inhibition of CDK5 assessed as residual activity at 10 uM relative to control"}, "[25]": {"target": "Casein kinase I isoform delta (Homo sapiens) (UniProt P48730)", "assay": "Inhibition of CSNK1D assessed as residual activity at 10 uM relative to control", "procedure,_shortened": "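Competition kinase-binding assay (KINOMEscan) across a non-redundant panel of 329 kinases beyond the radiometric panel; residual binding expressed relative to control.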"}},
  "note": "The source made the active and inactive calls. The rule behind the calls is not given here.",
  "data": [
    {"smiles": "O=C(Nc1cccnc1)c1cc(-c2ccnc(F)c2)ccc1OCc1ccccc1", "values": [
      {"measurement": "AUClast", "setting": "Plasma", "result": 635.3, "unit": "ng·h/mL"},
      {"measurement": "inhibition", "setting": "Mus musculus [1]", "result": "Active"},
      {"measurement": "Activity", "setting": "[2]", "result": 52, "unit": "%"},
      {"measurement": "F", "setting": "Mus musculus [3]", "result": 12.2, "unit": "%"},
      {"measurement": "Activity", "setting": "[4]", "result": 35, "unit": "%"},
      {"measurement": "Activity", "setting": "[5]", "result": 26, "unit": "%"},
      {"measurement": "Activity", "setting": "[6]", "result": 114, "unit": "%"},
      {"measurement": "Activity", "setting": "[7]", "result": 32, "unit": "%"},
      {"measurement": "Activity", "setting": "[8]", "result": 76, "unit": "%"},
      {"measurement": "Activity", "setting": "[9]", "result": 115, "unit": "%"},
      {"measurement": "Activity", "setting": "[10]", "result": 73, "unit": "%"},
      {"measurement": "Activity", "setting": "[11]", "result": 133, "unit": "%"},
      {"measurement": "Activity", "setting": "[12]", "result": 74, "unit": "%"},
      {"measurement": "Activity", "setting": "[13]", "result": 75, "unit": "%"},
      {"measurement": "Activity", "setting": "[14]", "result": 77, "unit": "%"},
      {"measurement": "Activity", "setting": "[15]", "result": 80, "unit": "%"},
      {"measurement": "Activity", "setting": "[16]", "result": 30, "unit": "%"},
      {"measurement": "Activity", "setting": "[17]", "result": 51, "unit": "%"},
      {"measurement": "Activity", "setting": "[18]", "result": 102, "unit": "%"},
      {"measurement": "Activity", "setting": "[19]", "result": 64, "unit": "%"},
      {"measurement": "Activity", "setting": "[20]", "result": 71, "unit": "%"},
      {"measurement": "Activity", "setting": "[21]", "result": 115, "unit": "%"},
      {"measurement": "Activity", "setting": "[22]", "result": 107, "unit": "%"},
      {"measurement": "Activity", "setting": "[23]", "result": 66, "unit": "%"},
      {"measurement": "Activity", "setting": "[24]", "result": 70, "unit": "%"},
      {"measurement": "Activity", "setting": "[25]", "result": 19, "unit": "%"}
    ]}
  ]
}
